Data from ChEMBL document CHEMBL1122366, “Potential antiatherosclerotic agents. 3. Substituted benzoic and non benzoic acid analogues of cetaben” (1983).

Experiments:
[1] = test system: Rattus norvegicus; experiment: In vivo sterol lowering activity when dosed as 0.01 % of the diet; assay type: functional
In short: (§1)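 Normal rats were dosed in the diet. Serum sterol and triglyceride levels were measured and expressed as the mean percent of control values. Significance versus control was reported at p < 0.05, 0.01 and 0.001.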

[2] = test system: Rattus norvegicus; experiment: In vivo triglyceride lowering activity when dosed as 0.01 % of the diet; assay type: functional; in short: as §1
[3] = test system: Rattus norvegicus; experiment: In vivo triglyceride lowering activity dosed at 0.10 % of the diet.; assay type: functional; in short: as §1
[4] = test system: Rattus norvegicus; experiment: In vivo sterol lowering activity when dosed as 0.03 % of the diet; assay type: functional; in short: as §1
[5] = test system: Rattus norvegicus; experiment: In vivo triglyceride lowering activity when dosed at 0.03 % of the diet; assay type: functional; in short: as §1
[6] = test system: Rattus norvegicus; experiment: In vivo sterol lowering activity at dose of 0.10 % of the diet; assay type: functional; in short: as §1
[7] = target: T1, Sterol O-acyltransferase 1 (Rattus norvegicus) (UniProt O70536); experiment: In vitro inhibition of acyl coenzyme A:cholesterol acyltransferase; design: concentration or dose not given beside the values; details: concentration not given here
T1 sequence (whole entry): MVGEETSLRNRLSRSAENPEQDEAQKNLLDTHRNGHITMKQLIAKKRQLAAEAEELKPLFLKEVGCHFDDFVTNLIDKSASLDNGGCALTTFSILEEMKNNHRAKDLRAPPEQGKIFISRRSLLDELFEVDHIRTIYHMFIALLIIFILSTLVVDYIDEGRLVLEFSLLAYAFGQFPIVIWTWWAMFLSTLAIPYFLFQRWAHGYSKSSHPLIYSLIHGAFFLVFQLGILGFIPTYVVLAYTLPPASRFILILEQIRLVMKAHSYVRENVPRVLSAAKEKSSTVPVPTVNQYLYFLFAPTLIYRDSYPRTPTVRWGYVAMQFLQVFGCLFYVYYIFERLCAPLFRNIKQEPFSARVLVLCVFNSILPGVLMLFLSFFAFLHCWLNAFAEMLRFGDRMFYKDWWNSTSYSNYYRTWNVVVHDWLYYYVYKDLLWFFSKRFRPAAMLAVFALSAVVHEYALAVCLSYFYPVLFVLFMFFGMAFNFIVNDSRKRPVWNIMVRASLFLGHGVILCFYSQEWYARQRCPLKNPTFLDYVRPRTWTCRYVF
In short: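 Enzyme fatty acyl-CoA:cholesterol acyltransferase (ACAT), assayed in vitro at a single drug concentration of 5.2 μg/mL. The value is the mean percent inhibition of enzyme activity.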

| inhibition [7] [%] | SMILES | serum sterol level, % of control [1] [%] | serum triglyceride level, percent of control [2] [%] | serum triglyceride, percent of control [3] [%] | serum sterol level, percent of control [4] [%] | serum triglyceride level, percent of control [5] [%] | serum sterol level, percent of control [6] [%] |
| --- | --- | --- | --- | --- | --- | --- | --- |
|  | CCCCCCCCCCCCCCCCNc1ccc(C(=O)O)cc1 [CETABEN] | <72 | <71 | <31 | <71 | <45 | <54 |
|  | CCCCCCCCCCCCCCCCNc1ccc(C#N)cc1 | 86 | 83 | 75 | 92 | 71 | 96 |
|  | CCCCCCCCCCCCCCCCCN(C)c1ccc(C(=O)O)cc1 | 97 | 98 | 109 | 98 | 134 | 98 |
|  | CCCCCCCCCCCCCCCCN(C(C)=O)c1ccc(COC(C)=O)cc1 | 97 | <70 | 80 | 93 | <71 | 95 |
|  | CCCCCCCCCCCCCCCCN(CC)c1ccc(C(=O)[O-])cc1.[Na+] | 114 |  |  | 116 |  | 116 |
|  | CCCCCCCCCCCCCCCCN(C(C)=O)c1ccc(C(=O)O)cc1 | 105 | 109 | 121 | 105 | 107 | 103 |
|  | CCCCCCCCCCCCCCCCNc1ccc(C(=O)NS(=O)(=O)c2ccc(C)cc2)cc1 | 89 | <86 | <40 | <56 | <35 | <61 |
|  | CCCCCCCCCCCCCCCCNc1ccc(C(=O)[N-]S(=O)(=O)c2ccc(C)cc2)cc1.[Na+] | <64 | <52 | <32 | <52 | <37 | <48 |
| 7 | CCCCCCCCCCCCCCCCNc1ccc(C(=O)CCC(=O)OC)cc1 |  |  | 86 | <81 | 93 | <84 |
|  | CCCCCCCCCCCCCCCCNc1ccc(C(N)=O)cc1 | 100 |  | 114 | 102 |  | <86 |
| 14 | CCCCCCCCCCCCCCCCN(C(=O)CCCCCCCCCCCCCCC)c1ccc(C(=O)OCC(O)CO)cc1 (centres undefined) |  |  | 72 |  |  | 99 |
| < 49 | CCCCCCCCCCCCCCCCN(C(=O)C(F)(F)F)c1ccc(C(=O)C(C(=O)OCC)C(=O)OC(C)(C)C)cc1 (centres undefined) |  |  | <64 |  |  | 90 |
| 45 | CCCCCCCCCCCCCCCCNc1ccc(C(=O)NC(C)C(=O)O)cc1 (centres undefined) |  |  | 132 |  |  | 102 |
| 59 | CCCCCCCCCCCCCCCCNc1ccc(C(=O)N2CCCC2)cc1 | 113 | 75 | 95 | 98 |  | 101 |
| < 50 | CCCCCCCCCCCCCCCCN(C(=O)C(F)(F)F)c1ccc(C(=O)NNC(C)=O)cc1 |  |  | <61 |  |  | <81 |
| < 24 | CCCCCCCCCCCCCCCCNc1ccc(C(=O)OCC(COC)OC)cc1 (centres undefined) |  |  | 70 | 83 | 62 | 82 |
| < 68 | CCCCCCCCCCCCCCCCN(C(=O)C(F)(F)F)c1ccc(C(=O)N2CCCCC2)cc1 |  |  | <68 |  |  | 92 |
| 0 | CCCCCCCCCCCCCCCCNc1ccc(C(=O)OC)c(C)c1 |  |  | <60 |  |  | 99 |
| 48 | CCCCCCCCCCCCCCCCNc1ccc(C(=O)N(C)C)cc1 |  |  | 89 |  |  | 93 |
| 0 | CCCCCCCCCCCCCCCCNc1ccc(/C=N\N=C(\N)NCc2ccccc2)cc1 |  |  | <49 |  |  | 94 |
